ChEMBL document CHEMBL2384973, “Pharmacological activity of retinoic acid receptor alpha-selective antagonists in vitro and in vivo” (ACS Med Chem Lett, 2013)
Values after ≈ are worked out from the molar mass of the structure shown. Active and inactive are the calls of the source. The rule behind the calls is not given here.

Columns and labels:
[1] = Drug uptake in CD1 mouse testes at 39 mg/kg, po; type: ADME, organism-based, Testis; parameters: dose 39 mg/kg, route oral; settings: in vivo
[2] = Drug uptake in CD1 mouse testes at 3 mg/kg, iv; type: ADME, organism-based, Testis; parameters: dose 3 mg/kg, route intravenous; settings: in vivo
Mus musculus [3] = assay: Effect on spermatogenesis in CD1 mouse assessed as sperm release into testicular lumen at 10 mg/kg, iv after 7 days; type: functional, organism-based; parameters: dose 10 mg/kg
In short: (§1)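 Male mice given 10 mg/kg intravenously daily; testes examined histologically at end of treatment (6 days, n = 2; 7 days, n = 2) for spermatid alignment and sperm release into the lumen; vehicle controls.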

Caco-2 [4] = assay: Permeability from basolateral to apical side in human Caco2 cells at 10^-5 M at pH 6.5 to 7.4; type: ADME, cell-based; settings: caco-2, pH 6.5, 10 µM
In short: (§2)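 Caco-2 monolayers with apical/basolateral pH gradient 6.5/7.4, compound at 1.0 × 10–5 M; apparent permeability (cm/s) measured in A→B and B→A directions, with percent recovery reported.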

Mus musculus [5] = assay: Effect on spermatogenesis in CD1 mouse assessed as disruptive effect on spermatid alignment at 10 mg/kg, iv after 7 days; type: functional, organism-based; parameters: dose 10 mg/kg; in short: as §1
[6] = Permeability from basolateral to apical side in human Caco2 cellsassessed as drug recovery at 10^-5 M at pH 6.5 to 7.4; type: ADME, cell-based; settings: Caco-2, pH 6.5, read-out: permeability; in short: as §2
[7] = Metabolic stability in CD1 mouse liver microsomes assessed as parent compound remaining at 10^-6 M after 60 mins; type: ADME, Microsome; settings: read-out: Stability
In short: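 CD-1 mouse liver microsomes incubated with compound at 1.0 × 10–6 M for 60 min; percent parent compound remaining determined.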

[8] = Metabolic stability in CD1 mouse intestinal microsomes assessed as parent compound remaining at 10^-6 M after 60 mins; type: ADME, Intestine; settings: read-out: Stability
In short: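 CD-1 mouse intestinal microsomes incubated with compound at 1.0 × 10–6 M for 60 min; percent parent remaining determined.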

Plasma [9] = assay: Fraction unbound in CD1 mouse plasma; type: ADME, cell-free
In short: (§3)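 Binding to CD-1 mouse plasma proteins tested at 1.0 × 10–5 M; percent bound and percent recovery reported.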

Mus musculus [10] = assay: Effect on spermatogenesis in CD1 mouse assessed as disruptive effect on spermatid alignment at 10 mg/kg, iv after 6 days; type: functional, organism-based; parameters: dose 10 mg/kg; in short: as §1
[11] = Permeability from apical to basolateral side in human Caco2 cells assessed as drug recovery at 10^-5 M at pH 6.5 to 7.4; type: ADME, cell-based; settings: Caco-2, pH 6.5, read-out: permeability; in short: as §2
Mus musculus [12] = assay: Effect on spermatogenesis in CD1 mouse assessed as sperm release into testicular lumen at 10 mg/kg, iv after 6 days; type: functional, organism-based; parameters: dose 10 mg/kg; in short: as §1
Plasma [13] = assay: Drug recovery in CD1 mouse plasma 10^-5 M; type: ADME, cell-free; settings: 10 µM; in short: as §3
Caco-2 [14] = assay: Permeability from apical to basolateral side in human Caco2 cells at 10^-5 M at pH 6.5 to 7.4; type: ADME, cell-based; settings: caco-2, pH 6.5, 10 µM; in short: as §2
Plasma [15] = assay: Plasma protein binding in CD1 mouse at 10^-5 M; type: ADME, cell-free; settings: 10 µM; in short: as §3
[16] = Partition coefficient, log D of the compound in n-octanol-PBS at 10^-4 M at pH 7.4; type: physicochemical; settings: octanol/water, pH 7.4, 100 µM
In short: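 log D determined at pH 7.4 by n-octanol/PBS partitioning, reported as weighted average.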

[17] = Aqueous solubility of the compound in PBS at pH 7.4; type: physicochemical; settings: buffer
In short: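 Aqueous solubility determined in PBS buffer, pH 7.4; tested range <1–200 μM.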

[18] = Chemical stability of the compound by HPLC-MS analysis; type: physicochemical
Mus musculus [19] = assay: Toxicity in CD1 mouse assessed as change in testosterone levels at 2 to 10 mg/kg, po for 7 days by enzyme immunoassay relative to control; type: organism-based; parameters: dose 2-10 mg/kg, route oral; settings: in vivo, 168 h
In short: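 Male CD1 mice treated orally at two regimens (2 or 10 mg/kg daily, 7 days); sera collected for testosterone determination, values plotted for individual mice.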

Mus musculus [20] = assay: Toxicity in CD1 mouse assessed as change in body weight at 2 to 10 mg/kg, po; type: organism-based; parameters: dose 2-10 mg/kg, route oral; settings: in vivo
In short: (§4)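 Male CD1 mice gavaged daily with 2 or 10 mg/kg for 7 days, vehicle controls; body weight followed throughout; testes weighed one month post-treatment; mean ± SD of five mice per regimen, paired Student's t-test against age-matched controls.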

Mus musculus [21] = assay: Inhibition of spermatogenesis in CD1 mouse assessed as change in motility of epididymal sperm at 10 mg/kg, po for 7 days measured after 1 month by bright-field microscopic analysis; type: functional, organism-based; parameters: dose 10 mg/kg
Mus musculus [22] = assay: Inhibition of spermatogenesis in CD1 mouse assessed as change in morphology of caudal epididymides at 10 mg/kg, po for 7 days measured after 1 month by bright-field microscopic analysis; type: functional, organism-based; parameters: dose 10 mg/kg
In short: (§5)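 Male CD1 mice dosed by oral gavage at 2 or 10 mg/kg daily for 7 days, controls vehicle only; testes and epididymides collected one month post-treatment for histological staging of tubules (spermatid alignment at stage VIII, sperm release at stage IX).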

Mus musculus [23] = assay: Inhibition of spermatogenesis in CD1 mouse assessed as asynchronization of spermatogenic cell association at 10 mg/kg, po for 7 days measured after 1 month by bright-field microscopic analysis; type: functional, organism-based; parameters: dose 10 mg/kg; in short: as §5
Mus musculus [24] = assay: Inhibition of spermatogenesis in CD1 mouse assessed as presence of vacuolar-like spaces at 10 mg/kg, po for 7 days measured after 1 month by bright-field microscopic analysis; type: functional, organism-based; parameters: dose 10 mg/kg; in short: as §5
Mus musculus [25] = assay: Toxicity in CD1 mouse assessed as change in testicular weight at 2 to 10 mg/kg, po for 7 days relative to control; type: organism-based; parameters: dose 2-10 mg/kg, route oral; settings: in vivo, 168 h; in short: as §4
Mus musculus [26] = assay: Inhibition of spermatogenesis in CD1 mouse assessed as change in sperm release at stage 9 into lumen in testes at 2 to 10 mg/kg, po for 7 days measured after 1 month by bright-field microscopic analysis relative to control; type: functional, organism-based; in short: as §5
Mus musculus [27] = assay: Inhibition of spermatogenesis in CD1 mouse assessed as change in alignment of step 16 spermatids at lumen in stage 8 tubules in testes at 2 to 10 mg/kg, po for 7 days measured after 1 month by bright-field microscopic analysis relative to control; type: functional, organism-based; in short: as §5
[28] = molecular target: T1, Retinoic acid receptor alpha (Homo sapiens) (UniProt P10276); assay: Antagonist activity at human RARalpha expressed in human HeLa cells assessed as inhibition of ATRA-induced RARE-chloramphenicol acetyltransferase reporter gene expression after 24 hrs by transactivation competition assay; type: cell-based
T1 sequence (whole entry): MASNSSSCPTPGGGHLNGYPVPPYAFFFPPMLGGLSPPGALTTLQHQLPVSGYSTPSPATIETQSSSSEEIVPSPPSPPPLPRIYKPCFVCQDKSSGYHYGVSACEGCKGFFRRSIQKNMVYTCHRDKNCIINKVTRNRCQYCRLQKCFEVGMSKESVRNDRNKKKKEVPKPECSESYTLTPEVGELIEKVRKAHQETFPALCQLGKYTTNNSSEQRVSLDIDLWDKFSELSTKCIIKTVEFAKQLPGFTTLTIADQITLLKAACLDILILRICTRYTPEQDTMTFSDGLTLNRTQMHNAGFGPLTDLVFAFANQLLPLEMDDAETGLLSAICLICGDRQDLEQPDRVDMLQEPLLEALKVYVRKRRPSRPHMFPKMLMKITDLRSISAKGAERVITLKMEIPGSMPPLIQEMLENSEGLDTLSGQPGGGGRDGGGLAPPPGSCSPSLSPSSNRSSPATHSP
In short: (§6)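 HeLa cells cotransfected with RAR constructs and a constant beta-galactosidase plasmid as internal control, given 10–7 M ATRA (submaximal) plus increasing concentrations of compound; CAT reporter expression measured after 24 h. RARα, RARβ and RARγ tested. Vehicle control was dilution medium without retinoid; ATRA served as positive control.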

[29] = molecular target: T1, Retinoic acid receptor alpha (Homo sapiens); assay: Antagonist activity at human RARalpha expressed in human HeLa cells assessed as inhibition of ATRA-induced RARE transactivation after 24 hrs by chloramphenicol acetyltransferase reporter gene assay; type: cell-based; in short: as §6
Mus musculus [30] = assay: Defect in spermatogenesis in CD1 mouse testicular tubules at 10 mg/kg, ip after 7 days; type: functional, organism-based; parameters: dose 10 mg/kg
In short: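 Male mice dosed intraperitoneally at 10 mg/kg daily for 7 days (n = 4); testicular tubules examined histologically one day post-treatment for retained spermatids, with defects quantified.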

Mus musculus [31] = assay: Effect on spermatogenesis in CD1 mouse at 10 mg/kg, iv for 7 days measured after 4 weeks; type: functional, organism-based; parameters: dose 10 mg/kg
In short: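 Male mice dosed intravenously at 10 mg/kg; testes examined histologically 4 weeks post-treatment for spermatogenesis.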

Mus musculus [32] = assay: Effect on spermatogenesis in CD1 mouse assessed as sperm release into testicular lumen at 2 to 10 mg/kg, po for 7 days; type: functional, organism-based; in short: as §5
Mus musculus [33] = assay: Effect on spermatogenesis in CD1 mouse assessed as disruptive effect on spermatid alignment at 2 to 10 mg/kg, po for 7 days; type: functional, organism-based; in short: as §5

Cc1ccc(C2=CCC(C)(C)c3ccc(C(=O)Nc4ccc(C(=O)O)cc4)cc32)cc1
Drug uptake [1]: Not Active | Drug uptake [2]: Active | Activity (Mus musculus [3]): Active | permeability (Caco-2 [4]): 0.7 ×10⁻⁶ cm/s | Activity (Mus musculus [5]): Active | recovery at 10 µM [6]: 46% | remaining at 1 h, 1 µM [7]: 49% | remaining at 1 h, 1 µM [8]: 86% | Fu (Plasma [9]): 0.8% | Activity (Mus musculus [10]): Active | recovery at 10 µM [11]: 20% | Activity (Mus musculus [12]): Active | Drug recovery (Plasma [13]): 99.8% | permeability (Caco-2 [14]): 8.3 ×10⁻⁶ cm/s | PPB (Plasma [15]): 99.2% | logD [16]: 3.84 | solubility [17]: 136 µM (≈ 56 µg/mL) | Stability [18]: Stable | Activity (Mus musculus [19]): Non-toxic | Activity (Mus musculus [20]): Non-toxic | inhibition (Mus musculus [21]): inactive | inhibition (Mus musculus [22]): inactive | inhibition (Mus musculus [23]): inactive | inhibition (Mus musculus [24]): inactive | Activity (Mus musculus [25]): Non-toxic | inhibition (Mus musculus [26]): inactive | inhibition (Mus musculus [27]): inactive | Activity [28]: Active | Activity [29]: Active | Activity (Mus musculus [30]): Active | Activity (Mus musculus [31]): inactive

CC1(C)CC=C(c2cnc3ccccc3c2)c2cc(C(=O)Nc3ccc(C(=O)O)cc3)ccc21
Activity (Mus musculus [19]): Non-toxic | Activity (Mus musculus [20]): Non-toxic | inhibition (Mus musculus [21]): inactive | inhibition (Mus musculus [22]): inactive | inhibition (Mus musculus [23]): inactive | inhibition (Mus musculus [24]): inactive | Activity (Mus musculus [25]): Non-toxic | inhibition (Mus musculus [26]): inactive | inhibition (Mus musculus [27]): inactive

CC1(C)CC=C(c2ccccc2)c2cc(/C=C/c3ccc(C(=O)O)cc3)ccc21
Activity (Mus musculus [32]): Active | Activity (Mus musculus [33]): Active | remaining at 1 h, 1 µM [7]: 79% | recovery at 10 µM [11]: 14% | Drug recovery (Plasma [13]): 93.3% | permeability (Caco-2 [14]): < 0.7 ×10⁻⁶ cm/s | PPB (Plasma [15]): 95.3% | logD [16]: 3.25 | solubility [17]: 3.1 µM (≈ 1.18 µg/mL) | Stability [18]: Stable
